Activity calls are given as the source filed them. No cut-off for these calls is given here.
Tests used:
Rattus norvegicus [1] = assay: Effective dose which lowered the serum prolactin levels after po administration in rats; type: functional
Outline: (§1)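 Sprague–Dawley rats given α-methyltyrosine 200 mg/kg ip 1 h before compound. Decapitated 30 min after ip or 60 min after oral dosing. Serum prolactin measured by double-antibody RIA. ED50 = dose lowering prolactin to 50% of the α-methyltyrosine-treated control, from one dose–response curve of at least seven doses with 7–9 rats per dose.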

Rattus norvegicus [2] = assay: Effective dose which lowered the serum prolactin levels after ip administration in rats; type: functional; outline: as §1
Rattus norvegicus [3] = species: Rattus norvegicus; assay: Ability to induce contralateral rotational behavior in rats with a unilateral 6-OHDA-induced lesion of the nigrostriatal dopamine (DA) pathway.; type: functional
Outline: (§2)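 Male Sprague–Dawley rats given unilateral 6-OHDA (8 μg in 3 μL, with ascorbic acid) into the left medial forebrain bundle under pentobarbital anesthesia. Rats were selected 3–4 weeks later for turning 8–10/min after apomorphine 0.25 mg/kg sc. Groups of 4–8 were dosed sc (in water or Tween 80 suspension) and recorded in automatic rotometers until turning stopped. Outputs: total contralateral turns and peak rotations/min.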

Rattus norvegicus [4] = assay: Dopaminergic activity in rats rendered hypokinetic by the bilateral injection of 6-hydroxydopamine (6-OHDA) into the anterolateral hypothalamus at dose of 1.25 mg/kg sc; type: functional; details: route subcutaneous
Rattus norvegicus [5] = assay: Max. intensity of rotational behavior in rats with a unilateral 6-OHDA-induced lesion of the nigrostriatal dopamine (DA) pathway at dose of 2.5 mg/kg sc.; type: functional; outline: as §2
Rattus norvegicus [6] = assay: Dopaminergic activity in rats rendered hypokinetic by the bilateral injection of 6-hydroxydopamine (6-OHDA) into the anterolateral hypothalamus at dose of 25 mg/kg sc; Inactive; type: functional, organism-based; set-up: dose 25 mg/kg
D(2) dopamine receptor = D(2) dopamine receptor (Rattus norvegicus, UniProt P61169); assay: Compound was for its ability to displace [3H]haloperidol binding to rat striatal Dopamine receptor D2
Outline: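 Rat striatal membranes at about 20 mg/mL final tissue concentration. [3H]haloperidol 2 nM, incubated 10 min. Nonspecific binding defined with (+)-butaclamol 1.0 μM.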

Rattus norvegicus [7] = assay: Dopaminergic activity in rats rendered hypokinetic by the bilateral injection of 6-hydroxydopamine (6-OHDA) into the anterolateral hypothalamus at dose of 25 mg/kg sc; type: functional; details: route subcutaneous
Rattus norvegicus [8] = assay: Dopaminergic activity in rats rendered hypokinetic by the bilateral injection of 6-hydroxydopamine (6-OHDA) into the anterolateral hypothalamus at dose of 50 mg/kg sc; Inactive; type: functional, organism-based; set-up: dose 50 mg/kg
Rattus norvegicus [9] = assay: Dopaminergic activity in rats rendered hypokinetic by the bilateral injection of 6-hydroxydopamine (6-OHDA) into the anterolateral hypothalamus at dose of 10 mg/kg sc; type: functional; details: route subcutaneous
[10] = biological target: T1, Adrenergic receptor alpha-1 (Rattus norvegicus, UniProt P15823+P23944+P43140); assay: Ability to displace [3H]WB-4101 from rat brain alpha-1 adrenergic receptor
T1 sequence (P15823 whole entry): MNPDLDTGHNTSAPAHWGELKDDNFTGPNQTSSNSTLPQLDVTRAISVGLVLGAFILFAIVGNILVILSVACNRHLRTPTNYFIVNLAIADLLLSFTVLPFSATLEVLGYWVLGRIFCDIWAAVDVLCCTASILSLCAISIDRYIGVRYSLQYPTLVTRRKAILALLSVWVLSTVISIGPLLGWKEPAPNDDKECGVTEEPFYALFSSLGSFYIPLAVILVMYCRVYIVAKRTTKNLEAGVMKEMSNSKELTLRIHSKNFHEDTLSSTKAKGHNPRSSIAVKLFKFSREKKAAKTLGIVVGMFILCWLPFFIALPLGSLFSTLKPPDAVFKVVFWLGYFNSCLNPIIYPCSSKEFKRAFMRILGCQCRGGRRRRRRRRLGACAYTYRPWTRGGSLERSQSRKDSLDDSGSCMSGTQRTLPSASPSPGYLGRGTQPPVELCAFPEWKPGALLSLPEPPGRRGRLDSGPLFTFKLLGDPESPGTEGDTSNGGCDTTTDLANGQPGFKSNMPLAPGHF
T1 sequence (P23944 whole entry): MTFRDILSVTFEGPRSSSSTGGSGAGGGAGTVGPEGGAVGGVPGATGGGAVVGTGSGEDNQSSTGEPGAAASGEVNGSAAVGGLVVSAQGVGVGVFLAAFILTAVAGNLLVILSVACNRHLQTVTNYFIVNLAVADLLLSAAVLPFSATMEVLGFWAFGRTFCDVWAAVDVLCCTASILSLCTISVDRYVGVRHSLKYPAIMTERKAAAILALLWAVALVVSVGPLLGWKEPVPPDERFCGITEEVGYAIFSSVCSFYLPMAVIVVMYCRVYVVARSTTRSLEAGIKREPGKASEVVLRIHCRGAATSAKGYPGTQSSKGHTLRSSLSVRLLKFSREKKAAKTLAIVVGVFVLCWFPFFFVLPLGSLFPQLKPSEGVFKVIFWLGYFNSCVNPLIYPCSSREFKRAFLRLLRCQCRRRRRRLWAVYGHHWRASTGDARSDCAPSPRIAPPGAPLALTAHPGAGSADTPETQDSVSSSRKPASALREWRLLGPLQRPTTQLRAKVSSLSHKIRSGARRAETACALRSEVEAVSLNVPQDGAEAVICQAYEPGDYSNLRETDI
T1 sequence (P43140 whole entry): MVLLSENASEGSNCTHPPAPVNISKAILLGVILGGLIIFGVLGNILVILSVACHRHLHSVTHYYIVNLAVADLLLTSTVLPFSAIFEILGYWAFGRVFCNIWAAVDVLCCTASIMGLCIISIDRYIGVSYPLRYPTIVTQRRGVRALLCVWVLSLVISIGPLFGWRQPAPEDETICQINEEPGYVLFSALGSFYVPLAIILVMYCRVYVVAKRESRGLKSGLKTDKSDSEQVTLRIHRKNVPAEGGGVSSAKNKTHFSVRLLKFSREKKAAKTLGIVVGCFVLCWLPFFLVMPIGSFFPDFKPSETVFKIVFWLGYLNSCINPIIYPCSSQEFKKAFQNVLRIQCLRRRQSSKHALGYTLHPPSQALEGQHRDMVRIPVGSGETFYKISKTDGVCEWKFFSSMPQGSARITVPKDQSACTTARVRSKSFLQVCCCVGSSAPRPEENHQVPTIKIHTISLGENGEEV
Outline: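 Rat whole brain minus cerebellum and brain stem, membranes at about 20 mg/mL final tissue concentration. [3H]WB-4101 0.22 nM, incubated 15 min. Nonspecific binding defined with (-)-norepinephrine 2 μM. IC50 = concentration giving 50% displacement of specific binding, taken from Hill linearization. Three separate experiments.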

Rattus norvegicus [11] = assay: Dopaminergic activity in rats rendered hypokinetic by the bilateral injection of 6-hydroxydopamine (6-OHDA) into the anterolateral hypothalamus at dose of 50 mg/kg sc; type: functional; details: route subcutaneous
Rattus norvegicus [12] = assay: Dopaminergic activity in rats rendered hypokinetic by the bilateral injection of 6-hydroxydopamine (6-OHDA) into the anterolateral hypothalamus at dose of 5 mg/kg sc; type: functional; details: route subcutaneous
Rattus norvegicus [13] = assay: Dopaminergic activity in rats rendered hypokinetic by the bilateral injection of 6-hydroxydopamine (6-OHDA) into the anterolateral hypothalamus at dose of 2.5 mg/kg sc; type: functional; details: route subcutaneous
Rattus norvegicus [14] = assay: Max. intensity of rotational behavior in rats with a unilateral 6-OHDA-induced lesion of the nigrostriatal dopamine (DA) pathway at dose of 2.5 mg/kg sc; type: functional; details: route subcutaneous; outline: as §2
Rattus norvegicus [15] = species: Rattus norvegicus; assay: Ability to induce contralateral rotational behavior in rats with a unilateral 6-OHDA-induced lesion of the nigrostriatal dopamine (DA) pathway; type: functional; outline: as §2
[16] = Rattus norvegicus, Serum, po, read-out: ED50
[17] = Rattus norvegicus, Serum, ip, read-out: ED50

Sequence of D(2) dopamine receptor (P61169 whole entry): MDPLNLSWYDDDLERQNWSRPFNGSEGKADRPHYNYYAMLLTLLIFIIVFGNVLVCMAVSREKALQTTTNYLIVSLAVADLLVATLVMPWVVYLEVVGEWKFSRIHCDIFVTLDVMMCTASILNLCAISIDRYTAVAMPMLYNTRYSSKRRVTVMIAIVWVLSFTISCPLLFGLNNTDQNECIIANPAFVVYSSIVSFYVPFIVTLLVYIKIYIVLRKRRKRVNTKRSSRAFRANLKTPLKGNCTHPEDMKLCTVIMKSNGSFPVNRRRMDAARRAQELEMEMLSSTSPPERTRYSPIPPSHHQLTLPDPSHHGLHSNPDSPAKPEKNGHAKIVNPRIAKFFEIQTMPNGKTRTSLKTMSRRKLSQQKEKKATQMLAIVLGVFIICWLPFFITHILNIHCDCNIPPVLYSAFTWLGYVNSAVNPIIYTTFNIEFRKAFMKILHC

COc1ccc([C@H](O)[C@@H](C)N2CCN(c3cccccc3=O)CC2)cc1OC (stereo in doubt; 18)
ED50 (Rattus norvegicus [1]): 0.15 mg/kg
ED50 (Rattus norvegicus [2]): 0.04 mg/kg
Activity (Rattus norvegicus [3]): 2109
Activity (Rattus norvegicus [4]): 186
Max intensity (Rattus norvegicus [5]; 2.5 mg/kg): 14.6 rotations min-1

COc1cc(C(O)CN2CCN(c3cccccc3=O)CC2)ccc1O (centres undefined)
Activity (Rattus norvegicus [6]): inactive

O=c1cccccc1N1CCN(CCc2ccc(O)c(O)c2)CC1
IC50 (D(2) dopamine receptor): 760 nM
Activity (Rattus norvegicus [7]): 98

O=c1cccccc1N1CCN(CC(O)c2ccccc2)CC1 (centres undefined)
Activity (Rattus norvegicus [8]): inactive

COc1ccc(CC/N=c2/cccccc2O)cc1OC
Activity (Rattus norvegicus [8]): inactive

COc1ccc(CCNCC/N=c2/cccccc2O)cc1OC
Activity (Rattus norvegicus [8]): inactive

COc1ccc(CCN2CCN(c3cccccc3=O)CC2)cc1OC
IC50 (D(2) dopamine receptor): 880 nM
Activity (Rattus norvegicus [9]): 101

NCCc1ccc(O)c(O)c1 [DOPAMINE]
IC50 [10]: 90000 nM

COc1ccc([C@@H](O)[C@@H](C)N2CCN(c3cccccc3=O)CC2)cc1OC
IC50 (D(2) dopamine receptor): 8550 nM
Activity (Rattus norvegicus [9]): 55

COc1ccc(C(O)CN2CCN(c3cccccc3=O)CC2)cc1 (centres undefined)
Activity (Rattus norvegicus [11]): 105

COc1ccc(CCN2CCCN(c3cccccc3=O)CC2)cc1OC
Activity (Rattus norvegicus [8]): inactive

COc1cccc(C(O)CN2CCN(c3cccccc3=O)CC2)c1 (centres undefined)
Activity (Rattus norvegicus [8]): inactive

COc1ccc([C@H](O)CN2CCN(c3cccccc3=O)CC2)cc1OC [CILADOPA]
Activity (Rattus norvegicus [12]): 320
IC50 [10]: 1090 nM
ED50 (Rattus norvegicus [1]; [16]): 0.9 mg/kg
ED50 (Rattus norvegicus [2]; [17]): 0.36 mg/kg
IC50 (D(2) dopamine receptor): 2200 nM
Activity (Rattus norvegicus [3]): 1770
Max intensity (Rattus norvegicus [5]): 10.7 rotations min-1

COc1ccc([C@H](O)[C@@H](C)N2CCN(c3cccccc3=O)CC2)cc1OC (stereo in doubt; 14)
ED50 (Rattus norvegicus [1]; [16]): 0.25 mg/kg
ED50 (Rattus norvegicus [2]): 0.2 mg/kg
Activity (Rattus norvegicus [13]): 111
IC50 (D(2) dopamine receptor): 1050 nM
Activity (Rattus norvegicus [3]): 1903
Max intensity (Rattus norvegicus [5]; 2.5 mg/kg): 9.5 rotations min-1

CC(C)C[C@H]1C(=O)N2CCC[C@H]2[C@]2(O)O[C@](NC(=O)[C@@H]3C=C4c5cccc6[nH]c(Br)c(c56)C[C@H]4N(C)C3)(C(C)C)C(=O)N12 [BROMOCRIPTINE]
ED50 (Rattus norvegicus [1]; [16]): 0.6 mg/kg
ED50 (Rattus norvegicus [2]; [17]): 0.24 mg/kg
Activity (Rattus norvegicus [3]): 836
Activity (Rattus norvegicus [9]): 112
Max intensity (Rattus norvegicus [5]): 4.7 rotations min-1

O=c1cccccc1N1CCN(CCc2ccc(F)cc2)CC1
Activity (Rattus norvegicus [8]): inactive

COc1ccc(C(O)CN2CCN(c3ccccc3)CC2)cc1OC (centres undefined)
Activity (Rattus norvegicus [8]): inactive

COc1cc(C(O)CN2CCN(c3cccccc3=O)CC2)cc(OC)c1OC (centres undefined)
Activity (Rattus norvegicus [8]): inactive

COc1ccc(C(O)CN2CCN(c3cccccc3=O)CC2)cc1OC.Cl (centres undefined)
IC50 [10]: 1070 nM
ED50 (Rattus norvegicus [1]; [16]): 2 mg/kg
ED50 (Rattus norvegicus [2]; [17]): 0.48 mg/kg
Max intensity (Rattus norvegicus [14]): 9.2 rotations min-1
IC50 (D(2) dopamine receptor): 1500 nM
Activity (Rattus norvegicus [9]): 191
Activity (Rattus norvegicus [15]): 823

O=c1cccccc1N1CCN(CC(O)c2ccc(F)cc2)CC1 (centres undefined)
Activity (Rattus norvegicus [8]): inactive

COc1ccc([C@H](O)[C@@H](C)N2CCN(c3cccccc3=O)CC2)cc1OC (stereo in doubt; 17)
ED50 (Rattus norvegicus [2]): 2.2 mg/kg
Activity (Rattus norvegicus [13]): 20
Activity (Rattus norvegicus [3]): 121
Max intensity (Rattus norvegicus [5]; 2.5 mg/kg): 1.1 rotations min-1

O=c1cccccc1N1CCN(CCc2ccccc2)CC1
Activity (Rattus norvegicus [8]): inactive

COc1ccc([C@@H](O)CN2CCN(c3cccccc3=O)CC2)cc1OC
Activity (Rattus norvegicus [12]): 27
IC50 [10]: 1440 nM
ED50 (Rattus norvegicus [2]; [17]): 2.7 mg/kg
IC50 (D(2) dopamine receptor): 16600 nM
Activity (Rattus norvegicus [3]): 140
Max intensity (Rattus norvegicus [5]): 1.3 rotations min-1

From ChEMBL document CHEMBL1123392 (J Med Chem, 1986)
